Reference: EPA's CvTdb concentration-time database

Assays:
Rat [1] = experiment: concentration in plasma after dosing; conditions: 0.25 h; dosed: 2-Hydroxy-4-methoxybenzophenone; 500 mg/kg; oral; Female; F344
Rat [2] = experiment: concentration in plasma after dosing; conditions: dosed: 2-Hydroxy-4-methoxybenzophenone, 250 mg/kg, oral, Male, F344
Rat [3] = experiment: concentration in plasma after dosing; conditions: dosed: 2-Hydroxy-4-methoxybenzophenone, 250 mg/kg, oral, Male, F344; remark: listed apart in the source
Rat [4] = experiment: concentration in plasma after dosing; conditions: dosed: 2-Hydroxy-4-methoxybenzophenone, 250 mg/kg, oral, Female, F344
Mouse = experiment: concentration in plasma after dosing; conditions: 2 h; dosed: 2-Hydroxy-4-methoxybenzophenone; 500 mg/kg; oral; Male; B6C3F1
Rat [5] = experiment: concentration in plasma after dosing; conditions: dosed: 2-Hydroxy-4-methoxybenzophenone, 250 mg/kg, oral, Male, F344; remark: listed apart in the source
Rat [6] = experiment: concentration in plasma after dosing; conditions: dosed: 2-Hydroxy-4-methoxybenzophenone, 100 mg/kg, oral, Female, F344
Rat [7] = experiment: concentration in brain after dosing; conditions: 10 min; dosed: alpha-Thujone; 25 mg/kg; oral; Male; Harlan Sprague Dawley
Rat [8] = experiment: concentration in brain after dosing; conditions: 3 h; dosed: alpha-Thujone; 50 mg/kg; oral; Female; Harlan Sprague Dawley
Rat [9] = experiment: concentration in brain after dosing; conditions: 3 h; dosed: alpha-Thujone; 25 mg/kg; oral; Female; Harlan Sprague Dawley
Rat [10] = experiment: concentration in brain after dosing; conditions: 5 min; dosed: alpha-Thujone; 25 mg/kg; oral; Male; Harlan Sprague Dawley
Rat [11] = experiment: concentration in plasma after dosing; conditions: 1.5 h; dosed: alpha-Thujone; 25 mg/kg; oral; Male; Harlan Sprague Dawley
Rat [12] = experiment: concentration in plasma after dosing; conditions: 2 min; dosed: alpha-Thujone; 50 mg/kg; oral; Female; Harlan Sprague Dawley
Rat [13] = experiment: concentration in plasma after dosing; conditions: 0.5 h; dosed: alpha-Thujone; 50 mg/kg; oral; Male; Harlan Sprague Dawley
Rat [14] = experiment: concentration in plasma after dosing; conditions: 6 h; dosed: alpha-Thujone; 50 mg/kg; oral; Female; Harlan Sprague Dawley
Rat [15] = experiment: concentration in plasma after dosing; conditions: 12 h; dosed: alpha-Thujone; 50 mg/kg; oral; Female; Harlan Sprague Dawley
Rat [16] = experiment: concentration in plasma after dosing; conditions: 5 min; dosed: alpha-Thujone; 25 mg/kg; oral; Male; Harlan Sprague Dawley
Rat [17] = experiment: concentration in plasma after dosing; conditions: 3 h; dosed: alpha-Thujone; 50 mg/kg; oral; Male; Harlan Sprague Dawley
Rat [18] = experiment: concentration in brain after dosing; conditions: 6 h; dosed: Perfluorohexane-1-sulphonic acid – potassium salt; 16 mg/kg; oral; Female; F344
Rat [19] = experiment: concentration in kidney after dosing; conditions: 12 h; dosed: Perfluorohexane-1-sulphonic acid – potassium salt; 16 mg/kg; oral; Female; F344
Rat [20] = experiment: concentration in kidney after dosing; conditions: 48 h; dosed: Perfluorohexane-1-sulphonic acid – potassium salt; 16 mg/kg; oral; Female; Harlan Sprague Dawley
Rat [21] = experiment: concentration in plasma after dosing; conditions: 2 h; dosed: Pyridine; 5 mg/kg; iv; Male; F344
Rat [22] = experiment: concentration in plasma after dosing; conditions: 50 min; dosed: Pyridine; 10 mg/kg; iv; Male; F344
Rat [23] = experiment: concentration in plasma after dosing; conditions: dosed: Methyleugenol, 37 mg/kg, iv, Male, F344
Rat [24] = experiment: concentration in plasma after dosing; conditions: 20 min; dosed: Methyleugenol; 37 mg/kg; oral; Male; F344/N
Rat [25] = experiment: concentration in plasma after dosing; conditions: dosed: Methyleugenol, 37 mg/kg, oral, Male, F344/N
Rat [26] = experiment: concentration in plasma after dosing; conditions: dosed: Methyleugenol, 37 mg/kg, oral, Female, F344/N
Rat [27] = experiment: concentration in plasma after dosing; conditions: dosed: Methyleugenol, 37 mg/kg, oral, Male, F344/N; remark: listed apart in the source
Hamster = experiment: concentration in plasma after dosing; conditions: dosed: 2,4-Dichlorophenoxyacetic acid, 8.0 mg/kg, oral, Male, Syrian Golden
How it was run: (§1)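 A PubMed search, classifier screening and manual review identified published in vivo toxicokinetic studies, which together with two structured collections supplied concentration-versus-time and amount-versus-time points. Points were mostly digitised from plot screenshots with WebPlotDigitizer, otherwise copied from tables. Dose, route, subject details and medium were hand-curated from each paper, and sampling and analytical methods are those of the sources, often unreported.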

human = experiment: concentration in blood after dosing; negative times count back from the end of exposure; conditions: dosed: trichloroethylene, 100 ppm, inhalation, duration: 6 hr, female
How it was run: as §1

Rat [28] = experiment: concentration in plasma after dosing; conditions: 0.5 h; dosed: Primidone; 130 mg/kg; oral; Male; Harlan Sprague Dawley
Rat [29] = experiment: concentration in plasma after dosing; conditions: 0.5 h; dosed: Primidone; 130 mg/kg; oral; Female; F344

## O=C(c1ccccc1)c1ccc(O)cc1O [2,4-Dihydroxybenzophenone]
Rat [1]
  concentration in plasma: 1.54 µg/mL
Rat [2]; 0.25 h
  concentration in plasma: 0.033 µg/mL
Rat [2]; 4 h
  concentration in plasma: 0.0904 µg/mL
Rat [3]; 0.25 h
  concentration in plasma: 0.083 µg/mL
Rat [3]; 4 h
  concentration in plasma: 0.121 µg/mL
Rat [4]; 0.25 h
  concentration in plasma: 0.473 µg/mL
Rat [4]; 4 h
  concentration in plasma: 0.068 µg/mL
Mouse
  concentration in plasma: 0.318 µg/mL
Rat [5]; 0.5 h
  concentration in plasma: 0.888 µg/mL
Rat [5]; 10 h
  concentration in plasma: 0.0755 µg/mL
Rat [6]; 10 min
  concentration in plasma: 0.126 µg/mL
Rat [6]; 3 h
  concentration in plasma: 0.059 µg/mL

## CC(C)[C@]12CC(=O)[C@H](C)[C@H]1C2 [alpha-Thujone]
Rat [7]
  concentration in brain: 2000 ng/g
Rat [8]
  concentration in brain: 416 ng/g
Rat [9]
  concentration in brain: 556 ng/g
Rat [10]
  concentration in brain: 1220 ng/g
Rat [11]
  concentration in plasma: 0.24 µg/mL
Rat [12]
  concentration in plasma: 0.145 µg/mL
Rat [13]
  concentration in plasma: 2.18 µg/mL
Rat [14]
  concentration in plasma: 0.169 µg/mL
Rat [15]
  concentration in plasma: 0.0231 µg/mL
Rat [16]
  concentration in plasma: 0.247 µg/mL
Rat [17]
  concentration in plasma: 0.357 µg/mL

## O=S(=O)([O-])C(F)(F)C(F)(F)C(F)(F)C(F)(F)C(F)(F)C(F)(F)F.[K+] [Perfluorohexane-1-sulphonic acid – potassium salt]
Rat [18]
  concentration in brain: 1620 ng/g
Rat [19]
  concentration in kidney: 37000 ng/g
Rat [20]
  concentration in kidney: 11300 ng/g

## c1ccncc1 [Pyridine]
Rat [21]
  concentration in plasma: 2.92 µg/mL
Rat [22]
  concentration in plasma: 4.15 µg/mL

## C=CCc1ccc(OC)c(OC)c1 [Methyleugenol]
Rat [23]; 0.25 h
  concentration in plasma: 9.38 µg/mL
Rat [23]; 1.5 h
  concentration in plasma: 0.67 µg/mL
Rat [24]
  concentration in plasma: 0.246 µg/mL
Rat [25]; 2 min
  concentration in plasma: 0.036 µg/mL
Rat [25]; 3 h
  concentration in plasma: 0.0461 µg/mL
Rat [26]; 2 min
  concentration in plasma: 0.0133 µg/mL
Rat [26]; 2 h
  concentration in plasma: 0.0252 µg/mL
Rat [27]; 5 min
  concentration in plasma: 0.67 µg/mL
Rat [27]; 6 h
  concentration in plasma: 0.0116 µg/mL

## O=C(O)COc1ccc(Cl)cc1Cl [2,4-Dichlorophenoxyacetic acid]
Hamster; 5 min
  concentration in plasma: 25.7 µg/mL
Hamster; 0.25 h
  concentration in plasma: 21.8 µg/mL
Hamster; 0.5 h
  concentration in plasma: 8.62 µg/mL
Hamster; 1 h
  concentration in plasma: 1.74 µg/mL
Hamster; 1.5 h
  concentration in plasma: 0.761 µg/mL
Hamster; 2 h
  concentration in plasma: 1.36 µg/mL
Hamster; 2.5 h
  concentration in plasma: 0.115 µg/mL
Hamster; 6 h
  concentration in plasma: 0.466 µg/mL

## OCC(Cl)(Cl)Cl [trichloroethanol]
human; 0 h
  concentration in blood: 7.54 µg/mL
human; 18 h
  concentration in blood: 3.77 µg/mL
human; 24 h
  concentration in blood: 7.41 µg/mL
human; 42 h
  concentration in blood: 2.96 µg/mL
human; 48 h
  concentration in blood: 6.64 µg/mL
human; 66 h
  concentration in blood: 2.54 µg/mL
human; 72 h
  concentration in blood: 6.9 µg/mL
human; 90 h
  concentration in blood: 3.41 µg/mL
human; 96 h
  concentration in blood: 6.09 µg/mL
human; -6 h, during exposure
  concentration in blood: 0.222 µg/mL

## CCC1(c2ccccc2)C(=O)NCNC1=O [Primidone]
Rat [28]
  concentration in plasma: 47.9 µg/mL
Rat [29]
  concentration in plasma: 24 µg/mL
